Published values gathered from unrelated publications.
Lines come from different studies, so protocols differ.
Organism: Trypanosoma cruzi
Read-out: parasite growth
Notes: intracellular, amastigote

Compound	technique	cell line	strain	time	quantity	value
COc1ccc(Nc2nc(-c3ccco3)nc3ccccc23)cc1	imaging	U2OS			IC50	11.4 µM
O=C(Cn1ccnc1[N+](=O)[O-])NCc1ccccc1			TULAHUEN	6 days	EC90	1.64 µM
O=C(N[C@H](Cc1c[nH]c2ccccc12)C(=O)Nc1ccncc1)c1ccc(-c2cc(F)ccc2F)cc1F	imaging	C2C12		72 h	EC50	0.0013 µM
O=C(N[C@@H](Cc1ccccc1)C(=O)c1nccs1)[C@H](Cc1ccccc1)NC(=O)N1CCOCC1			TULAHUEN		IC50	31.7 µM
COc1ccc(Nc2nc(-c3ccncc3)nc3ccccc23)cc1	imaging	U2OS			IC50	24.5 µM
COC(=O)c1ccc(NCc2cncn2Cc2ccccc2[N+](=O)[O-])cc1-c1ccccc1		mouse Fibroblast			EC50	0.1 to 1 µM
c1ccc(C2CCN(c3nc(-c4ccco4)nc4ccccc34)C2)nc1 (stereo not shown)	imaging	U2OS			IC50	50 µM
COC(=O)c1ccc(NCc2cncn2Cc2ccccc2Cl)cc1-c1ccccc1		mouse Fibroblast			EC50	0.1 to 1 µM
O=C(N[C@@H](Cc1ccccc1)C(=O)c1cn(COCc2ccccc2)nn1)[C@H](Cc1ccccc1)NC(=O)N1CCOCC1			TULAHUEN		IC50	32.2 µM
Cc1ccc2nc(-c3ccc(F)c(F)c3)c(CN3CCC(Cc4ccccc4)CC3)n2c1			TULAHUEN	6 days	EC90	4.7 µM
